In ChEMBL document CHEMBL1130354, “Bicyclo[2.2.1]heptane and 6,6-dimethylbicyclo[3.1.1]heptane derivatives: orally active, potent, and selective prostaglandin D2 receptor antagonists” (J Med Chem, 1997):
pIC50: −log10 of the molar value.

How the values were obtained:
Prostacyclin receptor = Prostacyclin receptor (Homo sapiens, UniProt P43119); experiment: Inhibition of cAMP formation by carbacyclin in Prostaglandin I2 receptor (IP) assay; assay type: functional
In short: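 Platelets (human) preincubated 10 min at 37 °C with graded compound levels plus IBMX, then exposed 2 min to 0.1 μM carbacyclin; cAMP formation inhibition read out; IC50 is mean of two or three measurements.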

Thromboxane A2 receptor = target: T1, Thromboxane A2 receptor (Homo sapiens, UniProt P21731); experiment: Inhibition of [3H]- (+)-S-145 specific binding to human platelet membranes in TXA2 receptor (TP) assay
T1 sequence (P21731 whole entry): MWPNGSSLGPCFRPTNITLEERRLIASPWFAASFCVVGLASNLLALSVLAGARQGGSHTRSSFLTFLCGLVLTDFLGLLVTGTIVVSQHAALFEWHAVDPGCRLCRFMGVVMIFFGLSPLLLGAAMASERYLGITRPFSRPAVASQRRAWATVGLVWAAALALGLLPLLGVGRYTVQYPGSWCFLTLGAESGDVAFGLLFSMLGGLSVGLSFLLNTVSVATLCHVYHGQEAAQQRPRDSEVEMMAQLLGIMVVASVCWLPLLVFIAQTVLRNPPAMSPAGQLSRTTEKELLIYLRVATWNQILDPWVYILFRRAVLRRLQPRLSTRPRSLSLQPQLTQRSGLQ
In short: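 Membranes from human platelets incubated 60 min at room temperature with 2 nM [3H](+)-S-145 plus graded compound concentrations; specific binding inhibition gives IC50.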

Cavia porcellus [1] = organism: Cavia porcellus; experiment: Effect on PGD2-induced increase in vascular permeability in conjunctiva of normal guinea pigs; assay type: functional
In short: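 Normal guinea pigs; conjunctival microvascular permeability increase induced by topical 0.1% PGD2; dose producing 50% inhibition derived from dose–response data, n = 3–10 animals per point.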

Cavia porcellus [2] = organism: Cavia porcellus; experiment: Effect on antigen-induced increase in vascular permeability in conjunctiva of guinea pig which actively sensitized with ovalbumin; assay type: functional
In short: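 Guinea pigs actively sensitized with ovalbumin, challenged conjunctivally with antigen; increase in conjunctival microvascular permeability measured; ED50 from dose–response data, n = 3–10 animals per point.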

Cavia porcellus [3] = experiment: Inhibition of increase in specific airway resistance by antigen inhalation in conscious guinea pigs (10 mg/kg); assay type: functional
In short: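 Conscious guinea pigs given compound po 1 h before antigen inhalation; increase in specific airway resistance measured; percent inhibition as mean ± SEM, n = 4–11 animals/group; Student's t-test versus control.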

[4] = target: T2, Prostaglandin D2 receptor (Homo sapiens, UniProt Q13258); experiment: Inhibition of cAMP formation evoked by the prostaglandin D2 receptor in human platelets; assay type: functional
T2 sequence (Q13258 whole entry): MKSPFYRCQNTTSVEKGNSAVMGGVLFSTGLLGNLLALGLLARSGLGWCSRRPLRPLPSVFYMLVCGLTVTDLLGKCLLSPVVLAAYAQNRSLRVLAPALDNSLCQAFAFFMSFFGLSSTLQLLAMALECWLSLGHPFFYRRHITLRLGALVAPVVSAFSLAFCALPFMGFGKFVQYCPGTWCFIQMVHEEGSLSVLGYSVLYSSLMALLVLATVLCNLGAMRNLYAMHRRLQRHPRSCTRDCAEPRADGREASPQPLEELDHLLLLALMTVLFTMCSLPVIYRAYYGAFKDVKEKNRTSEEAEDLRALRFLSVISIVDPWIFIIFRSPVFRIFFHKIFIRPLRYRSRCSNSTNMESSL
In short: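 Human platelets preincubated 10 min at 37 °C with graded compound concentrations in presence of IBMX, then stimulated 2 min with 0.1 μM PGD2; inhibition of cAMP formation measured, IC50 derived.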

Cavia porcellus [5] = organism: Cavia porcellus; experiment: Dose required to inhibit 50% of antigen-induced increase in intranasal pressure; assay type: functional; settings: po
In short: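 Oral dosing of actively sensitized guinea pigs 1 h before antigen challenge; rise in intranasal pressure recorded; dose giving 50% inhibition taken from dose–response data, n = 5–10 animals per point.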

Cavia porcellus [6] = experiment: Inhibition of antigen-induced increase in intranasal pressure in actively sensitized guinea pigs at 1 mg/kg (iv); assay type: functional
In short: (§1)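 Actively sensitized guinea pigs; compound given iv 10 min before antigen challenge; antigen-induced rise in intranasal pressure measured, percent inhibition reported as mean ± SEM, n = 5–10/group; Student's t-test versus control.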

[7] = target: T2, Prostaglandin D2 receptor; experiment: Inhibition of [3H]PGD-2 specific binding to Prostaglandin D2 receptor from human platelet membranes
In short: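 Human platelet membranes incubated 60 min at 4 °C with 5 nM [3H]PGD2 and graded test compound concentrations; inhibition of specific binding measured, IC50 derived.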

Cavia porcellus [8] = experiment: Inhibition of antigen-induced increase in intranasal pressure in actively sensitized guinea pigs at 3 mg/kg (iv); assay type: functional; in short: as §1

Prostacyclin receptor, sequence (P43119 whole entry): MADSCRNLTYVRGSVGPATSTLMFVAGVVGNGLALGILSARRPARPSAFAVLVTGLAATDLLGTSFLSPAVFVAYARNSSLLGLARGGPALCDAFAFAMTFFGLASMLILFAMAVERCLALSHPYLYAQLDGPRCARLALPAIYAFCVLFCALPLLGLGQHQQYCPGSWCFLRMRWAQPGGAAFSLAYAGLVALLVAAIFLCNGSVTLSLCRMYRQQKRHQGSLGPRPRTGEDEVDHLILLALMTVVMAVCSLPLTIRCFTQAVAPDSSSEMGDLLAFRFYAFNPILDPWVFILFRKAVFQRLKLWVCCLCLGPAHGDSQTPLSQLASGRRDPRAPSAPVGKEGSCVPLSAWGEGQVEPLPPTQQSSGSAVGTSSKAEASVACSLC

| SMILES | pIC50 (Prostacyclin receptor) | pIC50 (Thromboxane A2 receptor) | ED50 (Cavia porcellus [1]) [mg/kg] | ED50 (Cavia porcellus [2]) [mg/kg] | Inhibition (Cavia porcellus [3]) [%] | pIC50 [4] | ED50 (Cavia porcellus [5]) [mg/kg] | inhibition in vivo at 1 mg/kg (Cavia porcellus [6]) [%] | pIC50 [7] | inhibition in vivo at 3 mg/kg (Cavia porcellus [8]) [%] |
| --- | --- | --- | --- | --- | --- | --- | --- | --- | --- | --- |
| CC1(C)[C@H]2C[C@H](C/C=C\CCCC(=O)O)[C@@H](NC(=O)c3csc4ccc(F)cc34)[C@@H]1C2 | < 5.00 | 6.37 | 3.5 | 8.9 | 69 | 8.74 | 1 |  |  |  |
| CC1(C)[C@H]2C[C@H](C/C=C\CCCC(=O)O)[C@@H](NC(=O)c3csc4ccc(O)cc34)[C@@H]1C2 | < 5.00 | 7.02 | 0.12 | 2 | 70 | 9.00 | 2.1 | 78 |  |  |
| CC1(C)[C@H]2C[C@H](C/C=C\CCCC(=O)O)[C@@H](NC(=O)c3ccc[nH]3)[C@@H]1C2 | < 5.00 | 5.51 |  |  |  | 7.19 |  |  | 7.49 |  |
| O=C(O)CCC/C=C\C[C@@H]1[C@H]2CC[C@H](C2)[C@H]1NC(=O)c1ccc(/N=N/c2ccccc2)cc1 | 5.85 |  |  |  |  | < 6.00 |  |  | 5.52 |  |
| CC1(C)[C@H]2C[C@H](C/C=C\CCCC(=O)O)[C@@H](NC(=O)c3ccc4oc5ccccc5c4c3)[C@@H]1C2 | 5.12 | 6.57 |  |  |  | 6.66 |  |  | 7.49 |  |
| CC1(C)[C@H]2C[C@H](C/C=C\CCCC(=O)O)[C@@H](NC(=O)c3cccc4ccsc34)[C@@H]1C2 | < 5.00 | 6.68 |  |  |  | 8.25 |  |  |  |  |
| CC1(C)[C@H]2C[C@H](C/C=C\CCCC(=O)O)[C@@H](NC(=O)c3csc4cc(O)ccc34)[C@@H]1C2 | < 5.00 | 6.39 |  |  |  |  |  |  |  |  |
| O=C(O)CCC/C=C\C[C@@H]1[C@H]2CC[C@H](C2)[C@H]1NS(=O)(=O)c1ccc2oc3ccccc3c2c1 | 5.82 | 5.77 |  |  |  | 7.15 | 3.5 | 82 |  |  |
| COc1cc2c(cc1S(=O)(=O)N[C@@H]1[C@@H]3CC[C@@H](C3)[C@H]1C/C=C\CCCC(=O)O)oc1ccccc12 | 5.23 | < 5.00 | 1.6 | 6.6 |  | 7.17 | 2.2 | 80 | 7.57 |  |
| O=C(O)CCC/C=C\C[C@@H]1[C@H]2CC[C@H](C2)[C@H]1NS(=O)(=O)c1ccc2cc(-c3ccccc3)[nH]c2c1 | < 5.00 | 5.92 |  |  |  | 6.92 | 7.2 | 60 | 7.33 |  |
| CC1(C)[C@H]2C[C@H](C/C=C\CCCC(=O)O)[C@@H](NC(=O)c3csc4ccccc34)[C@@H]1C2 | < 5.00 | 6.42 |  |  |  |  |  |  |  |  |
| CC1(C)[C@H]2C[C@H](C/C=C\CCCC(=O)O)[C@@H](NC(=O)c3ccsc3)[C@@H]1C2 | < 5.00 | 5.68 | 3.5 | 9.5 | 15 | 7.42 | 5.1 | 77 | 5.80 |  |
| O=C(O)CCC/C=C\C[C@@H]1[C@H]2CC[C@H](C2)[C@H]1NS(=O)(=O)c1ccc2oc3cc([N+](=O)[O-])ccc3c2c1 | 5.35 |  |  |  |  | 6.60 |  |  | 5.96 |  |
| CC1(C)[C@H]2C[C@H](C/C=C\CCCC(=O)O)[C@@H](NS(=O)(=O)c3ccc(/N=N/c4ccccc4)cc3)[C@@H]1C2 | 5.47 | 6.13 |  |  |  | < 6.00 |  |  | 5.89 |  |
| O=C(O)CCC/C=C\C[C@@H]1[C@H]2CC[C@H](C2)[C@H]1NS(=O)(=O)c1ccc2ccccc2c1 | 5.05 | 6.17 |  |  |  | 6.38 |  | 54 | 5.92 |  |
| O=C(O)CCC/C=C\C[C@@H]1[C@H]2CC[C@H](C2)[C@H]1NS(=O)(=O)c1ccc(/N=N/c2ccccc2)cc1 | < 5.00 | 5.89 |  |  |  | 6.49 |  |  | 7.57 |  |
| O=C(O)CCC/C=C\C[C@H]1[C@@H]2CC[C@@H](C2)[C@@H]1NS(=O)(=O)c1ccc2ccccc2c1 | 5.48 | 9.89 |  |  |  | < 6.00 |  | 6 | 5.31 |  |
| O=C(O)CCC/C=C\C[C@@H]1[C@H]2CC[C@H](C2)[C@H]1NS(=O)(=O)c1ccc(Oc2ccccc2)cc1 | < 5.00 | 5.89 |  |  |  | 6.11 |  | 25 | 6.14 |  |
| CC1(C)[C@H]2C[C@H](C/C=C\CCCC(=O)O)[C@@H](NC(=O)c3ccc(/N=N/c4ccccc4)cc3)[C@@H]1C2 | < 5.00 | 6.82 |  |  |  | 6.42 |  |  | 6.27 |  |
| CC1(C)[C@H]2C[C@H](C/C=C\CCCC(=O)O)[C@@H](NC(=O)c3ccccc3)[C@@H]1C2 | < 5.00 | 6.09 |  |  |  | 6.44 |  |  | 5.28 |  |
| O=C(O)CCC/C=C\C[C@@H]1[C@H]2CC[C@H](C2)[C@H]1NS(=O)(=O)c1ccc(-c2ccccc2)cc1 | 5.30 | 5.96 |  |  |  | 6.35 |  |  | 6.22 | 39 |
| O=C(O)CCC/C=C\C[C@@H]1[C@H]2CC[C@H](C2)[C@H]1NS(=O)(=O)c1ccc(C#Cc2ccccc2)cc1 | < 5.00 | 6.55 |  |  |  | 6.60 |  | 25 | 8.07 |  |
| CC1(C)[C@H]2C[C@H](C/C=C\CCCC(=O)O)[C@@H](NS(=O)(=O)c3ccc4oc5ccccc5c4c3)[C@@H]1C2 | < 5.00 | 6.62 |  |  |  | < 6.00 |  |  | 6.11 |  |
